Source: ChEMBL document CHEMBL1157095, “Antimalarial versus cytotoxic properties of dual drugs derived from 4-aminoquinolines and Mannich bases: interaction with DNA” (J Med Chem, 2010)
pIC50, pKd: −log10 of the molar value. The source made the active and inactive calls. The calls are words filed in the database; no cut-off is given here.

Columns and labels:
Plasmodium falciparum [1] = assay: Antiplasmodial activity against chloroquine-susceptible Plasmodium falciparum FCM29 infected in human erythrocytes assessed as inhibition of [3H]hypoxanthine uptake after 48 hrs; assay type: functional, organism-based
In short: (§1)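 Strains were cultured in A-positive human blood in RPMI 1640 with 10% human serum, 25 mM HEPES and 25 mM NaHCO3, under 10% O2/5% CO2/85% N2 at 37 °C. Microtests used 0.5% parasitemia and 1.5% hematocrit. Tritiated hypoxanthine (1 μCi/well) was added at time zero, then 48 h incubation, freeze-thaw, harvest and scintillation counting. IC50 was taken by nonlinear regression against drug-free controls.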

Plasmodium falciparum [2] = assay: Antiplasmodial activity against chloroquine-susceptible Plasmodium falciparum Voll infected in human erythrocytes assessed as inhibition of [3H]hypoxanthine uptake after 48 hrs; assay type: functional, organism-based; in short: as §1
Plasmodium falciparum [3] = assay: Antiplasmodial activity against chloroquine-susceptible Plasmodium falciparum 8425 infected in human erythrocytes assessed as inhibition of [3H]hypoxanthine uptake after 48 hrs; assay type: functional, organism-based; in short: as §1
Plasmodium berghei [4] = assay: Antiplasmodial activity against Plasmodium berghei ANKA infected in Swiss mice (Mus musculus) assessed as reduction of parasitaemia at 50 mg/kg, intraperitoneally daily for 4 days; assay type: functional, organism-based; design: dose 50 mg/kg
In short: (§2)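 Swiss mice (18-20 g) infected intravenously on day 0 with 2 × 10^6 P. berghei ANKA parasitized red cells. Compound was freshly prepared in 10% DMSO in sterile PBS and given ip, first 2 h postinfection, then on days +1-3 (4-day suppressive test). On day +4, parasitemia was counted microscopically on Giemsa-stained tail-blood films.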

Plasmodium falciparum [5] = assay: Antiplasmodial activity against chloroquine-susceptible Plasmodium falciparum 3D7 infected in human erythrocytes assessed as inhibition of [3H]hypoxanthine uptake after 48 hrs; assay type: functional, organism-based
In short: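 Culture in RPMI 1640 with 10% human serum, 25 mM HEPES, 25 mM NaHCO3, A-positive blood, 10% O2/5% CO2/85% N2, 37 C. Isotopic microtest: 0.5% parasitemia, 1.5% hematocrit, 1 μCi tritiated hypoxanthine at time zero, 48 h; freeze-thaw lysis, filter harvest, scintillation count. IC50 = 50% uptake versus drug-free control, nonlinear regression of log dose-response curves.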

Mus musculus [6] = assay: Toxicity in ip dosed Swiss mouse assessed as mortality at 30 mg/kg, ip; assay type: organism-based; design: dose 30 mg/kg, route intraperitoneal; details: in vivo
In short: (§3)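 Peters 4-day suppressive test, P. berghei ANKA: 18-20 g mice infected iv with 2 × 10^6 parasitized red cells day 0; compounds freshly made in 10% DMSO in sterile PBS, given ip from 2 h postinfection and on days 1-3; daily dose 30 mg/kg or 50 mg/kg; deaths recorded.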

Plasmodium falciparum [7] = assay: Antiplasmodial activity against chloroquine-susceptible Plasmodium falciparum PA infected in human erythrocytes assessed as inhibition of [3H]hypoxanthine uptake after 48 hrs; assay type: functional, organism-based; in short: as §1
Plasmodium falciparum [8] = assay: Antiplasmodial activity against chloroquine-susceptible Plasmodium falciparum L1 infected in human erythrocytes assessed as inhibition of [3H]hypoxanthine uptake after 48 hrs; assay type: functional, organism-based; in short: as §1
Plasmodium falciparum [9] = assay: Antiplasmodial activity against chloroquine-susceptible Plasmodium falciparum Bres infected in human erythrocytes assessed as inhibition of [3H]hypoxanthine uptake after 48 hrs; assay type: functional, organism-based; in short: as §1
Nucleic Acid [10] = assay: Binding affinity to pUC18 DNA containing 50% AT assessed as middle of the integrated surface melting temperature at 1 uM by spectrophotometry analysis; assay type: nucleic-acid assay
In short: (§4)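 Drug at 1 μM was mixed with DNA at 15 μM base pairs (15:1 bp:drug) in TE with 5 mM NaCl. Absorbance at 260 nm was recorded from 30-97 °C at 0.5 °C/min, with readings every 0.5 °C. Curves were normalized, smoothed and differentiated. Tmmax = derivative peak maximum; Tmint = middle of the integrated area; Tm1/2 = middle of the peak at half height.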

Plasmodium falciparum [11] = assay: Antiplasmodial activity against chloroquine-susceptible Plasmodium falciparum NF54 infected in human erythrocytes assessed as inhibition of [3H]hypoxanthine uptake after 48 hrs; assay type: functional, organism-based
In short: (§5)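 Asynchronous ring-stage cultures in human A Rh+ erythrocytes (RPMI 1640, HEPES, NaHCO3, hypoxanthine, 0.5% Albumax II, 5% CO2, 37 C), 1% parasitemia; top final drug concentration 30 μM. After 24 h, [3H]-hypoxanthine (0.2 μCi/well) added, further 48 h incubation; plates freeze-thawed, harvested, uptake counted; IC50 calculated.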

Nucleic Acid [12] = assay: Binding affinity to pUC18 DNA containing 50% AT assessed as middle of the peak at half height melting temperature at 1 uM by spectrophotometry analysis; assay type: nucleic-acid assay; in short: as §4
Nucleic Acid [13] = assay: Binding affinity to polydAdT DNA containing 100% AT assessed as middle of the integrated surface melting temperature at 1 uM by spectrophotometry analysis; assay type: nucleic-acid assay; in short: as §4
Plasmodium falciparum [14] = assay: Antiplasmodial activity against chloroquine, pyrimethamine, cycloguanil-resistant Plasmodium falciparum K1 infected in human erythrocytes assessed as inhibition of [3H]hypoxanthine uptake after 48 hrs; assay type: functional, organism-based; in short: as §5
MRC5 = assay: Cytotoxicity against human MRC5 after 3 days; assay type: cell-based; details: MRC5, 72 h
In short: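 MRC-5SV2 cells were grown in Earle's MEM with 5% FCSi and plated at about 10^4 cells/well. After 3 days of incubation, viability was read fluorimetrically with resazurin (ex 550/em 590 nm). Growth reduction was expressed relative to untreated control wells, and CC50 was derived.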

Plasmodium falciparum [15] = assay: Antiplasmodial activity against chloroquine-susceptible Plasmodium falciparum W2 infected in human erythrocytes assessed as inhibition of [3H]hypoxanthine uptake after 48 hrs; assay type: functional, organism-based; in short: as §1
Mus musculus [16] = assay: Toxicity in ip dosed Swiss mouse assessed as mortality at 50 mg/kg, ip; assay type: organism-based; design: dose 50 mg/kg, route intraperitoneal; details: in vivo; in short: as §3
NCH89 = assay: Antiproliferative activity against human carmustine-resistant NCH-89 cells assessed as BrdU incorporation after 48 hrs; assay type: functional, cell-based; details: NCH89, 48 h
In short: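 NCH89 glioblastoma cells were seeded at 7 × 10^3 cells/well in replicate wells for 24 h. Compound was then added at 0.1-100 μM. After 48 h, BrdU was added at 100 μM final, and incorporation was detected with a BrdU labeling/detection kit.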

Plasmodium falciparum [17] = assay: Antiplasmodial activity against chloroquine-susceptible Plasmodium falciparum D6 infected in human erythrocytes assessed as inhibition of [3H]hypoxanthine uptake after 48 hrs; assay type: functional, organism-based; in short: as §1
Plasmodium falciparum [18] = assay: Antiplasmodial activity against chloroquine-susceptible Plasmodium falciparum K14 infected in human erythrocytes assessed as inhibition of [3H]hypoxanthine uptake after 48 hrs; assay type: functional, organism-based; in short: as §1
Plasmodium falciparum [19] = assay: Antiplasmodial activity against chloroquine-susceptible Plasmodium falciparum K2 infected in human erythrocytes assessed as inhibition of [3H]hypoxanthine uptake after 48 hrs; assay type: functional, organism-based; in short: as §1
Nucleic Acid [20] = assay: Binding affinity to pUC18 DNA at pH 7.5 by spectrofluorimetry analysis; assay type: nucleic-acid assay
In short: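 A 1-10 μM drug solution was titrated at room temperature with linearized pUC18 DNA (50% AT), 0.1-50 μM base pairs final, in TE buffer with 5 mM NaCl (ionic strength 12 mM). Fluorescence used excitation at 320 nm and emission at 340-500 nm, corrected for buffer and instrument response. Kd = DNA concentration giving half-bound drug.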

Plasmodium falciparum [21] = assay: Antiplasmodial activity against chloroquine-susceptible Plasmodium falciparum FCR3 infected in human erythrocytes assessed as inhibition of [3H]hypoxanthine uptake after 48 hrs; assay type: functional, organism-based; in short: as §1
Nucleic Acid [22] = assay: Binding affinity to pUC18 DNA containing 50% AT assessed as maximum melting temperature at 1 uM by spectrophotometry analysis; assay type: nucleic-acid assay; in short: as §4
Nucleic Acid [23] = assay: Binding affinity to polydAdT DNA containing 100% AT assessed as maximum melting temperature at 1 uM by spectrophotometry analysis; assay type: nucleic-acid assay; in short: as §4
Plasmodium falciparum [24] = assay: Antiplasmodial activity against chloroquine-resistant Plasmodium falciparum Dd2 infected in human erythrocytes assessed as inhibition of [3H]hypoxanthine uptake after 48 hrs; assay type: functional, organism-based
In short: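 Ring-stage infected erythrocytes (0.5% parasitemia, 2.5% hematocrit) exposed to compounds 48 h, then radioactive hypoxanthine 24 h; radioactivity in precipitable material taken as proliferation index for IC50.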

Nucleic Acid [25] = assay: Binding affinity to pUC18 DNA at pH 7.5 by UV-Vis spectrophotometry analysis; assay type: nucleic-acid assay
In short: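 A 10 μM drug solution was titrated at room temperature with linearized pUC18 DNA (50% AT), 0.1-50 μM base pairs final. Buffer was TE (10 mM Tris-HCl, 0.1 mM EDTA) with 5 mM NaCl, ionic strength 12 mM. UV-Vis absorption spectra were recorded at 220-380 nm. Kd = DNA concentration at which half the drug is bound.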

Nucleic Acid [26] = assay: Binding affinity to polydAdT DNA containing 100% AT assessed as middle of the peak at half height melting temperature at 1 uM by spectrophotometry analysis; assay type: nucleic-acid assay; in short: as §4
Plasmodium berghei [27] = assay: Antiplasmodial activity against Plasmodium berghei ANKA infected in Swiss mice (Mus musculus) assessed as reduction of parasitaemia at 30 mg/kg, intraperitoneally; assay type: functional, organism-based; design: dose 30 mg/kg; in short: as §2
Mus musculus [28] = assay: Toxicity in Plasmodium berghei ANKA-infected CD1 mice (Mus musculus) assessed as mortality at 30 mg/kg, intraperitoneally; assay type: organism-based; design: dose 30 mg/kg, route intraperitoneal; details: in vivo, ip; in short: as §3

| SMILES | pIC50 (Plasmodium falciparum [1]) | IC90 (Plasmodium falciparum [1]) [nM] | pIC50 (Plasmodium falciparum [2]) | IC90 (Plasmodium falciparum [2]) [nM] | pIC50 (Plasmodium falciparum [3]) | IC90 (Plasmodium falciparum [3]) [nM] | pIC50 (Plasmodium falciparum [5]) | IC90 (Plasmodium falciparum [5]) [nM] | pIC50 (Plasmodium falciparum [7]) | IC90 (Plasmodium falciparum [7]) [nM] | pIC50 (Plasmodium falciparum [8]) | IC90 (Plasmodium falciparum [8]) [nM] | pIC50 (Plasmodium falciparum [9]) | IC90 (Plasmodium falciparum [9]) [nM] | pIC50 (Plasmodium falciparum [15]) | IC90 (Plasmodium falciparum [15]) [nM] | pIC50 (Plasmodium falciparum [17]) | IC90 (Plasmodium falciparum [17]) [nM] | pIC50 (Plasmodium falciparum [18]) | IC90 (Plasmodium falciparum [18]) [nM] | also measured |
| --- | --- | --- | --- | --- | --- | --- | --- | --- | --- | --- | --- | --- | --- | --- | --- | --- | --- | --- | --- | --- | --- |
| Clc1ccc2c(NCCNC(CCN3CCCCC3)c3ccccc3)ccnc2c1 (centres undefined) | 6.87 | 296 | 7.41 | 68.4 | 8.10 | 12.8 | 8.00 | 15.8 | 7.39 | 68.9 | 7.36 | 73.5 | 7.33 | 76.7 | 7.36 | 74.6 | 7.96 | 16 | 7.12 | 205 | Activity (Plasmodium berghei [4]): Active; Activity (Mus musculus [6]): Toxic; Tm (Nucleic Acid [10]): 74.4 °C; pIC50 (Plasmodium falciparum [11]): 8.06; Tm (Nucleic Acid [12]): 75 °C; Tm (Nucleic Acid [13]): 46.4 °C; pIC50 (Plasmodium falciparum [14]): 7.49; pIC50 (MRC5): 5.10; Activity (Mus musculus [16]): Toxic; pIC50 (NCH89): 5.25; pIC50 (Plasmodium falciparum [19]): 7.24; IC90 (Plasmodium falciparum [19]): 105 nM; pKd (Nucleic Acid [20]): 5.40; pIC50 (Plasmodium falciparum [21]): 7.35; IC90 (Plasmodium falciparum [21]): 73.1 nM; Tm (Nucleic Acid [22]): 73 °C; Tm (Nucleic Acid [23]): 46 °C; pIC50 (Plasmodium falciparum [24]): 7.62; pKd (Nucleic Acid [25]): 6.00; Tm (Nucleic Acid [26]): 46.5 °C |
| CN(C)CCC(NCCNc1ccnc2cc(Cl)ccc12)c1ccccc1 (centres undefined) | 6.61 | 376 | 7.19 | 144 | 8.06 | 16.9 | 8.09 | 14.4 | 6.79 | 318 | 7.21 | 177 | 6.80 | 310 | 7.00 | 260 | 7.91 | 16.7 | 6.89 | 267 | Activity (Plasmodium berghei [27]): Active; Activity (Mus musculus [6]): Toxic; Activity (Mus musculus [28]): Toxic; Tm (Nucleic Acid [10]): 75.5 °C; pIC50 (Plasmodium falciparum [11]): 8.15; Tm (Nucleic Acid [12]): 76.5 °C; Tm (Nucleic Acid [13]): 47.1 °C; pIC50 (Plasmodium falciparum [14]): 7.21; pIC50 (MRC5): 4.57; pIC50 (NCH89): 5.14; pIC50 (Plasmodium falciparum [19]): 7.06; IC90 (Plasmodium falciparum [19]): 247 nM; pKd (Nucleic Acid [20]): 5.10; pIC50 (Plasmodium falciparum [21]): 7.19; IC90 (Plasmodium falciparum [21]): 196 nM; Tm (Nucleic Acid [22]): 74.4 °C; Tm (Nucleic Acid [23]): 46.8 °C; pIC50 (Plasmodium falciparum [24]): 7.59; pKd (Nucleic Acid [25]): 5.15; Tm (Nucleic Acid [26]): 47.4 °C |
| CCNCc1cc(Nc2ccnc3cc(Cl)ccc23)ccc1O [DESETHYL AMODIAQUINE] | 6.50 | 407 | 7.11 | 113 | 7.58 | 41.4 | 7.71 | 31.4 | 7.14 | 106 | 7.06 | 125 | 7.00 | 143 | 6.84 | 202 | 7.76 | 37 | 6.80 | 220 | pIC50 (Plasmodium falciparum [19]): 7.04; IC90 (Plasmodium falciparum [19]): 144 nM; pIC50 (Plasmodium falciparum [21]): 7.10; IC90 (Plasmodium falciparum [21]): 130 nM |
